Mcl1 Bid PPI = disrupts binding of human Mcl-1 to Bid peptide. 220,000 compounds, 0.97% hits. inhibition, % at 21.7 µM. Q07820. TR-FRET Mcl-1/Bid-Dy647 peptide binding, 1536-well;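 active means compounds that cut the binding signal by more than half at the single screening dose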;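 further: His-tagged Mcl-1 with europium anti-His antibody binding Bid BH3 peptide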
MCL1-BIM inh = inhibitors of human MCL1 binding to BIM-BH3 peptide | 320,000 compounds, 0.68% hits | GST-MCL1 / FITC-Bim-BH3 fluorescence polarization | inhibition, % at 10.9 µM;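 active means inhibition above the mean inhibition of all tested compounds plus 3 SD, set per campaign, cut at about 40% in these data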;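 further: higher means more loss of mP so more displacement of Bim peptide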
T cell HTS = modulates CD8 T cell binding to vesicles; 2C CD8+ T cell-vesicle binding, flow cytometry; hits give low values; 330,000 compounds, 0.068% hits; AID 2052; response (vesicle binding), % at 7 µM;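 active means response, share of CD8 T cells binding vesicles, and their 90th percentile fluorescence all below set limits, cut at about 80% in these data, passing the limit was not always enough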;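 further: values below 100% mean blocked vesicle binding to the CD8+ T cells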
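Read-out – percent CD8+ FL2 mean versus row control · System – murine 2C transgenic CD8+ T lymphocytes · Times – 1.5 h cell–vesicle binding at 37 °C, then 20 min icy labelling · Control set – naked vesicles low, QL9 vesicles with vehicle high · Detection – cytometric PE anti-B7-1 and Alexa647 anti-CD8 signals after 1% paraformaldehyde fixation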
DSG3 Ab inh = blocks pemphigus antibody binding to human desmoglein-3; P32926; DSG3-coupled beads, scFv-anti-DSG3-GFP binding, flow cytometry; hits give low values; binding (percent of control), % at 10 µM; 310,000 compounds, 0.48% hits;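 active means binding more than 3 SD below its plate's average and above zero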;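 further: hits lower antibody fragment binding to DSG3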
Target sequence (P32926 whole entry, looked up, the tested form may be a part): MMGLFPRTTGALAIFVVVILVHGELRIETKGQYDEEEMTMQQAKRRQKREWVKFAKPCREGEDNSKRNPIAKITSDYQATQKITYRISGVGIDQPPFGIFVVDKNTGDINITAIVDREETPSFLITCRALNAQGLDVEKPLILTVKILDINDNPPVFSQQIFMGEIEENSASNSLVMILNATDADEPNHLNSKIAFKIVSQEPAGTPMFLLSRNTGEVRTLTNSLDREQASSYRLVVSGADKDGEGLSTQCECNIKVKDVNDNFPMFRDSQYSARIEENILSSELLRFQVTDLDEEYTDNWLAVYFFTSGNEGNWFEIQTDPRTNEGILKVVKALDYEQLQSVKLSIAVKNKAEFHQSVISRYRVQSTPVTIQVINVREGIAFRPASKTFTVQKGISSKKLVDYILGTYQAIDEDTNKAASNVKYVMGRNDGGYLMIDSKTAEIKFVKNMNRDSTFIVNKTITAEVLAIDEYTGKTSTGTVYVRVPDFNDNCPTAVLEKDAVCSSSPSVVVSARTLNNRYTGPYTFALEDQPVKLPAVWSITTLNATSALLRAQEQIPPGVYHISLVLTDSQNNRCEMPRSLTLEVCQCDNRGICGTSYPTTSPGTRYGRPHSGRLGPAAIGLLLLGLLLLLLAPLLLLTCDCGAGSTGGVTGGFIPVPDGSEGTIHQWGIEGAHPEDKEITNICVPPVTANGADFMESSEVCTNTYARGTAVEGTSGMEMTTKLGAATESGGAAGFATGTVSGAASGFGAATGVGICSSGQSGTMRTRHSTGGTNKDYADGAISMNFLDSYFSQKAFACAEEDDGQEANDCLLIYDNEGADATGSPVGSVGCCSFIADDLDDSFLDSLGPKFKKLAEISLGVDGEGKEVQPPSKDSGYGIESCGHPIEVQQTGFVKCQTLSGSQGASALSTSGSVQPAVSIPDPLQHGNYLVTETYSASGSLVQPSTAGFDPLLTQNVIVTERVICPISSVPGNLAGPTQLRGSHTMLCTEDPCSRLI
Mcl-1 Bim block = disrupts Bim peptide binding to human Mcl-1 | Q07820 | Bead-based flow cytometry, Bim peptide-Mcl-1 binding | inhibition, % at 10 µM | 190,000 compounds, 0.1% hits; in the data active means inhibition above about 40%
Mcl1 Noxa PPI = Mcl-1/Noxa interaction inhibition; TR-FRET Mcl-1/Noxa peptide binding, 2 h; AID 1022; Q07820; inhibition, % at 21.7 µM; 220,000 compounds, 1.5% hits;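 active means compounds that cut the protein-peptide binding signal by more than 50% relative to plate controls in a single-dose test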;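 further: His-tagged Mcl-1 with rhodamine Noxa BH3 peptide and terbium anti-His antibody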
Hits are given with their value; n = inactive; u = inconclusive; x = not tested or not shown. Hits are enriched below; roughly 2.3% of the tested compounds scored in any of these assays.

SMILES	Mcl1 Bid PPI	MCL1-BIM inh	T cell HTS	DSG3 Ab inh	Mcl-1 Bim block	Mcl1 Noxa PPI
NC(=O)[C@@H]1CCCN1Cc1nc(-c2cccs2)no1	n	n	n	x	n	54
Cc1ccccc1OCC(=O)Nc1ccc2c(c1)C(=O)c1ccccc1C2=O	n	n	n	n	n	67
O=C(CS(=O)(=O)c1ccccc1)Nc1ccc(Br)cn1	n	n	n	59	n	n
Cn1c(SCC(=O)N=Nc2c(O)[nH]c3ccccc23)nc2ccccc21	82.9	n	n	x	n	n
COc1cc(OC)cc(C(=O)NCC(=O)N2CCCCC2)c1	63	n	n	n	n	n
Nc1ncnc2c1ncn2[C@@H]1O[C@H](CNCc2ccc(-n3cccn3)cc2)[C@@H](O)[C@H]1O	x	x	n	n	x	x
CCOC(=O)c1c(C)[nH]c(C(=O)CSc2nc3ccccc3o2)c1C	n	n	n	x	n	69
CC(=O)Nc1ccc(NC(=O)CCCCCN2C(=O)c3ccccc3C2=O)cc1	n	n	n	n	n	n
Cc1oc(-c2ccccc2Cl)nc1CS(=O)CC(=O)NC1CC1 (stereo not given)	x	n	n	n	x	x
CCC1=NN2C(=N)/C(=C\c3ccc(SCc4ccco4)o3)C(=O)N=C2S1	n	n	n	x	n	64
Cc1ccc(NC(=O)c2ccc(S(=O)(=O)NCc3ccco3)cc2)cc1	x	n	n	-4.6	x	x
Cc1cc(C(C)(C)C)c(OC(=O)[C@@H]2OC(c3ccccc3)=C[C@H]2c2ccccc2)c(C(C)(C)C)c1	x	n	n	n	x	x
O=[N+]([O-])c1ccc(Cl)c(/C=N/n2c(-c3cccnc3)n[nH]c2=S)c1	n	n	n	x	n	58
O=C(CN1C(=O)/C(=C\c2ccc(F)cc2)Oc2ccccc21)N1CCN(c2ccccn2)CC1	n	n	n	n	n	n
CC1(C)Cc2c(sc3ncn(N)c(=N)c23)CO1	n	n	n	n	n	n
COc1ccc(S(=O)(=O)N2CCCCCC2)cc1NC(=O)CN1C(=O)CNC1=O	x	x	n	n	x	x
CCN(CC)S(=O)(=O)c1ccc2c3c(cccc13)C(=O)N2	n	n	0.0	n	n	n
COc1ccc2nc(C)cc(NCc3ccc(F)cc3)c2c1	x	n	n	n	x	x
Cc1ccc(NC(=O)c2cc(-c3ccco3)nc3ccccc23)cc1S(=O)(=O)N1CCOCC1	n	n	n	n	n	66
CC1=C(C(=O)O)CC(S(=O)(=O)O)C1(C)C (stereo not given)	x	x	x	n	x	x
COc1ccc(NC(=O)/C(C#N)=C\c2ccc(N3CCOCC3)o2)cc1	n	n	n	n	n	n
COc1ccccc1CCNC(=O)c1cccc(S(=O)(=O)N2CCc3ccccc3C2)c1	x	n	n	n	x	x
O=[N+]([O-])c1ccc(N/N=C/c2ccc(O)c(O)c2O)c(S(=O)(=O)N2CCOCC2)c1	n	x	x	n	n	104
CC(=O)c1ccc(S(=O)(=O)N2CCn3cccc3C2C)cc1 (stereo not given)	x	41.7	n	x	x	x
CNc1nc(NCc2ccccc2)c2ccccc2n1	x	n	n	n	x	x
SMILES	Mcl1 Bid PPI	MCL1-BIM inh	T cell HTS	DSG3 Ab inh	Mcl-1 Bim block	Mcl1 Noxa PPI
CCN(CC(=O)Nc1cc(Cl)ccc1C)C(=O)c1ccc2c(=O)n3c(nc2c1)CCC3	x	n	n	n	x	x
CC(C(=O)NC1CCCC1)N(Cc1ccco1)C(=O)c1snc(C(=O)NC2CCCC2)c1N (stereo not given)	n	n	n	n	n	90.3
Cc1cccc(C)c1NC(=O)N1C2CCC1CC(O)(c1cccnc1)C2 (stereo not given)	n	n	n	n	n	53
Cc1nc(N2CCN(c3ccccc3O)CC2)c2c(-c3ccccc3)csc2n1	x	n	n	n	x	x
COc1cc(OC)cc(C(=O)N2CCN(Cc3ccccc3C(F)(F)F)CC2)c1	67	n	n	n	n	n
O=C(N/N=C/c1cccc([N+](=O)[O-])c1)c1ccc(Br)cc1	n	n	n	n	n	n
Clc1ccc(Cl)c(OCCCCNCc2ccccc2)c1	n	n	n	n	n	n
CC1=C(C(N)=O)C(c2ccccc2[N+](=O)[O-])n2ncnc2N1 (stereo not given)	x	n	n	n	x	x
COc1ccc(S(=O)(=O)NCC2CCCN(Cc3ccc(OC)cc3F)C2)cc1 (stereo not given)	x	n	n	x	x	x
Cc1cccn2c(=O)c(/C=N/O)c(Nc3ccccc3F)nc12	54	n	n	n	x	n
COc1ccc(NC(=O)c2ccc3[nH]c(C)c(C)c3c2)cc1	x	x	n	u	x	x
CC(O)CNC(=O)C1CCN(Cc2ccc(OCc3ccccc3)cc2)CC1 (stereo not given)	63	n	n	n	n	n
CCN(CC)c1ccc(NC(=O)c2cc(Cl)ccc2OC)cc1	n	n	n	n	n	66
O=C(CNC(=O)c1ccc(Cl)cc1Cl)OCn1nnc2ccccc2c1=O	x	n	n	n	x	x
CC(=O)/C(=N\Nc1ccccc1)Sc1cccc2cccnc12	n	n	n	n	n	69
O=C(Nc1nccs1)c1cc2sccc2n1Cc1ccc(F)cc1	n	n	n	x	n	n
Cc1cc(Cl)ccc1NC(=O)COC(=O)CCNS(=O)(=O)c1ccccc1	x	n	0.0	n	x	x
O=C(c1ccc(Br)cc1)N1CCN(Cc2ccccc2)CC1	x	n	n	n	x	x
CSc1nc(C)cc(OCC(=O)n2nc(C)cc2C)n1	99	n	n	n	n	n
O=C(CCC(=O)N(CC(=O)NC1CCCC1)c1ccc(F)cc1)Nc1nccs1	x	n	n	47.9	x	x
CC(NC(=O)c1cccc(S(=O)(=O)N2CCN(Cc3ccccc3)CC2)c1)c1ccc(Cl)cc1 (stereo not given)	x	x	x	n	x	x
O=C1N[C@H]2CC=C[C@H]2Nc2ccccc21	x	x	x	68	x	x
COc1cccc(CN2CCN(CC#Cc3ccccc3)CC2CCO)c1 (stereo not given)	x	x	n	n	x	x
CN(CC(=O)Nc1cccc(C#N)c1)Cc1ccc(Cl)cc1	86	n	n	n	n	n
O=C(COC(=O)c1ccccc1C(=O)N1CCN(c2ccccc2)CC1)Nc1ccccc1	n	n	n	n	n	n
SMILES	Mcl1 Bid PPI	MCL1-BIM inh	T cell HTS	DSG3 Ab inh	Mcl-1 Bim block	Mcl1 Noxa PPI
O=C([O-])c1cc(-c2ccccc2)cc(-c2ccccc2)[n+]1CCc1ccc(Cl)cc1	x	x	x	n	x	x
COc1ccc(CNC(=O)C2CCN(S(=O)(=O)N3CCCCC3)CC2)c(OC)c1	x	n	n	n	x	x
Cc1ccc(NC(=O)C(C)Sc2nnc3n2CCCCC3)cc1S(=O)(=O)N1CCOCC1 (stereo not given)	x	x	x	n	x	x
CCOC(=O)[C@H]1[C@H]2COc3ccc(Br)cc3[C@@H]2N2C(=O)c3c(C)cc(C)cc3NC(=O)[C@@]12C	x	x	n	n	x	x
Cc1ccc(Nc2ncnc3c2nnn3Cc2ccccc2)cc1	n	n	n	n	x	n
CCOC(=O)C1=c2/c(=C/c3ccncc3)c(N)c(C(=O)OC)n2C(=O)C(c2ccncc2)S1 (stereo not given)	62	n	n	n	n	n
O=C(N/N=C/c1c[nH]c2ccccc12)c1cc(-c2ccc(-c3ccccc3)cc2)n[nH]1	51.5	n	n	x	n	n

Screening data deposited in PubChem BioAssay by several laboratories.
